# Source: PubChem BioAssay
# Active and inactive are the calls of the source.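 Rule for the calls, unless noted: active = visually confirmed hit in the image check and inhibition above 20%; inconclusive = visually confirmed hit but inhibition not above 20%; inactive = no visual hit in the image check.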
# How the values were obtained:
# [1] = inhibitors of TNFa-induced NFkB p65 translocation, primary screen, imaging, HUVEC, MLSMR starter and 10KST1 sets (AID 438;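 active = inhibition above 20% together with a positive visual image hit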;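 note: compound added about 3h40 before a 20 min TNFalpha stimulation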;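 for inhibition: signal is the nuclear over cytoplasmic p65 intensity ratio per well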); conditions: HUVEC TNFa-induced p65 nuclear translocation; cell count: measured here: nuclei count (cytotoxicity indicator), at 2.08 µM; inhibition: at 2 µM, stronger effect = higher value, 0% TNFa-plus-vehicle, 100% no-TNFa wells
# [2] = endothelial E-selectin expression blockers – imaging, HUVEC, immunofluorescence, MLSMR starter and 10KST1 sets, primary screen (AID 487); conditions: HUVEC TNFalpha-induced E-selectin immunofluorescence imaging, at 2 µM; inhibition: stronger effect = higher value; nuclei count: measured here: cell number, toxicity;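 for inhibition: signal is fraction of cell area covered by stained E-selectin grains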;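 for nuclei count: 100% = median nuclei count of all wells on the same plate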
# [3] = Primary imaging screen for DUSP6 inhibitors that restore phospho-Erk in transfected HeLa cells, chemical complementation (AID 609;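 active = compounds giving at least 50% inhibition in the cell-based MKP-3 phosphatase rescue imaging test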;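 for inhibition: phospho-Erk level distribution per well compared with pooled transfected vehicle control wells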); conditions: HeLa MKP-3 transfected, phospho-Erk imaging KS statistic, at 10 µM, cells stimulated with TPA for 15 min
# [4] = molecular target: Dual specificity protein phosphatase 6 (Homo sapiens) (UniProt Q16828); test: as above; conditions: HeLa MKP-3 transfected, phospho-Erk imaging KS statistic; at 10 µM; stronger effect = higher value; cells stimulated with TPA for 15 min
# [5] = molecular target: Voltage-gated potassium channel subunit beta-2 (Rattus norvegicus) (UniProt P62483); test: inhibitors of rat Kvbeta2 reductase activity – biochemical, NADPH fluorescence, primary screen (AID 622;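 active = fluorescence slope higher than the sample average by over 3 SD, cut at about -0.22 in these data, passing the limit was not always enough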;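 note: slope of raw intensity against log time taken from 70 to 1610 s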); conditions: recombinant KvBeta, 4-cyanobenzaldehyde reduction, at 10 µM, stronger effect = higher value
# [6] = molecular target: Voltage-gated potassium channel subunit beta-2 (Rattus norvegicus) (UniProt P62483); test: enhancers of rat Kvbeta2 NADPH turnover – biochemical, NADPH fluorescence, primary screen (AID 623;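 active = NADPH fluorescence slope more negative than the mean of all samples by about 3 SD, 99.7% confidence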;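 note: fluorescence intensity change per second fitted from 20 to 320 s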); conditions: Recombinant KvBeta, NADPH fluorescence decrease slope, 10 min; at 10 µM; stronger effect = lower value
# [7] = molecular target: Alpha-2C adrenergic receptor (Homo sapiens) (UniProt P18825); test: compounds altering alpha2C-coupled GIRK flux – cell-based, HEK293 alpha2C/GIRK1/2, thallium flux, primary screen (AID 624;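 active = fluorescence slope after compound addition differing from the mean of all screened samples at 99.7% confidence, in either direction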;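 note: slope of fluorescence ratio to pre-addition baseline per second over 15 to 24 s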); conditions: thallium flux BTC fluorescence, at 10 µM, actives lie on both sides
# [8] = inhibitors of larval lipid processing in zebrafish, primary screen, whole organism, PED6 fluorescence, gall bladder and intestine (AID 686;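 active = a full or partial loss of lipid-probe fluorescence in the fish gall bladder, intestine or both, judged by eye; inactive = no fluorescence loss, or compound toxic to the fish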;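 note: larvae 5 to 7 days old with five fish per well; signal comes from phospholipase A2 cleavage of quenched PED6 carried via bile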); conditions: Zebrafish larvae PED6 lipid processing, fluorescence scoring; screened at 20 µM (by protocol)
# Procedure, shortened: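 Incubation: overnight exposure of larvae to compound plus PED6 / Test system: live zebrafish larvae aged 5-7 days, whole organism / Amount: 5 larvae per well / Read-out basis: visual per-well fluorescence inhibition score / Signal: visual fluorescence microscopy scoring of gall bladder, gut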
# [9] = loss of swimming-algae plug formation – whole organism, Chlamydomonas reinhardtii, WT vs cilia-less mutant, absorbance, 96-well, primary screen (AID 463189;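 active = inhibition at or above 50% relative to wild type and mutant plate controls; inactive = inhibition below 50%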;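 note: 0% = wild type cc124 cells in DMSO and 100% = ciliumless bld1 mutant cells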); conditions: Chlamydomonas reinhardtii gravitaxis, OD600 absorbance, 2 days; at 10 µM; stronger effect = higher value
# [10] = measured here: cell density z-score
# [11] = measured here: nuclear c-Myc green intensity z-score
# [12] = measured here: nuclear pErk red intensity z-score, stronger effect = higher value
# Sequence of Voltage-gated potassium channel subunit beta-2 (Rattus norvegicus) (P62483 whole entry, looked up): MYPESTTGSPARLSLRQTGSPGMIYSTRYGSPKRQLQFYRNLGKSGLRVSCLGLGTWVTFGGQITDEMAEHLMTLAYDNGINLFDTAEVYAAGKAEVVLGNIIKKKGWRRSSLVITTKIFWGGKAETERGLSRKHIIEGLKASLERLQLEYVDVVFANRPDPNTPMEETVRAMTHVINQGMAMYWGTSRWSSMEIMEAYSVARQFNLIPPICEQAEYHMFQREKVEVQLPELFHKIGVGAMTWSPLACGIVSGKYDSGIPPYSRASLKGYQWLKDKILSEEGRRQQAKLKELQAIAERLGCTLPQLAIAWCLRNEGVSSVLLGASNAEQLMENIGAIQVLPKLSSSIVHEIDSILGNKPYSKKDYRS
# Sequence of Dual specificity protein phosphatase 6 (Homo sapiens) (Q16828 whole entry, looked up): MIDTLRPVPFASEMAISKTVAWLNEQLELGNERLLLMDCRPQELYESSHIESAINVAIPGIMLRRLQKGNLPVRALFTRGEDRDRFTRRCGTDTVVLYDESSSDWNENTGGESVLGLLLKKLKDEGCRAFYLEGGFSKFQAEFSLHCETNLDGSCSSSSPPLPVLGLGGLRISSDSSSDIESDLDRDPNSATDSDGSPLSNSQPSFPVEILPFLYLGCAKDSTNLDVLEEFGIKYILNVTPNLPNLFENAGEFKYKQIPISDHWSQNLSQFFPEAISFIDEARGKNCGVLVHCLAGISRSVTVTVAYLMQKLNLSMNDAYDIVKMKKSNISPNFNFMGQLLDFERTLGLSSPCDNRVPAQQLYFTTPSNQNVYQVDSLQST
# Sequence of Alpha-2C adrenergic receptor (Homo sapiens) (P18825 whole entry, looked up): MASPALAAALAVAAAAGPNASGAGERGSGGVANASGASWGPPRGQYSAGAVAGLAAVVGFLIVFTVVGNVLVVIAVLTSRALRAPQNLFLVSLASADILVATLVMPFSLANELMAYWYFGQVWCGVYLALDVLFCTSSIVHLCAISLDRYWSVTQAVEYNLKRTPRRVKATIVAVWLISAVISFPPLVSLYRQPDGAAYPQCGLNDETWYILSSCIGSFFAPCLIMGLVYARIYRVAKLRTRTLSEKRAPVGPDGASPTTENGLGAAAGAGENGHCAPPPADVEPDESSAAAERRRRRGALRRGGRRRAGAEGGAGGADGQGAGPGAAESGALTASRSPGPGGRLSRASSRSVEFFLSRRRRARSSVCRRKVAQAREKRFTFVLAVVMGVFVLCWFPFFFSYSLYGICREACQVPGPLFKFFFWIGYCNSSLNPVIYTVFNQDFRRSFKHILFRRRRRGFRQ
SMILES,cell count [1],inhibition [1],inhibition [2],nuclei count [2],"z-score [3, 10]","z-score [3, 11]","z-score [3, 12]",inhibition [4],fluorescence slope [5],NADPH fluorescence slope [6],slope [7],outcome [8],inhibition [9]
CC1CN(C2CCN(S(=O)(=O)c3ccccc3)CC2)CC(C)O1 (stereo not drawn),451,-10.8% (inactive),-248% (inactive),159%,1.27,-1.71,-0.713,4.37% (inactive),-0.322 (inactive),-2.3e-05 (inactive),0.00481 (inactive),inactive,6.96% (inactive)
Cc1ccc(S(=O)(=O)NC(=O)NCc2ccc3c(c2)OCO3)cc1,396,-2.3% (inactive),-36.4% (inactive),91.6%,-0.395,0.582,-0.563,5.57% (inactive),-0.485 (inactive),-0.000226 (inactive),0.00482 (inactive),inactive,-10% (inactive)
COc1ccc(N2CCN(C3CC(=O)NC3=O)CC2)cc1 (stereo not drawn),540,-26.9% (inactive),-161% (inactive),176%,0.114,-0.641,-1.94,9.82% (inactive),-0.548 (inactive),-4.7e-05 (inactive),0.00484 (inactive),inactive,5.23% (inactive)
c1ccc(C2Nc3ccccc3-c3nc4ccccc4n32)nc1 (stereo not drawn),467,5.5% (inactive),-27.5% (inactive),101%,-0.673,0.738,-0.0231,12.3% (inactive),-0.495 (inactive),-1.1e-05 (inactive),0.00682 (inactive),inactive,-35.3% (inactive)
CCC1(C)Cc2ccccc2-c2nc(NCCO)n(-c3ccccc3)c(=O)c21 (stereo not drawn),467,0.9% (inactive),-104% (inactive),137%,-0.977,0.92,0.687,-14% (inactive),-0.0137 (active),6.5e-06 (inactive),0.00569 (inactive),inactive,-9.34% (inactive)
CC(C)CC(=O)Nc1ccccc1N1CCCC1,269,3.1% (inactive),-24.3% (inactive),101%,-0.814,0.661,-0.804,9.39% (inactive),-0.396 (inactive),-1.2e-05 (inactive),0.0054 (inactive),inactive,-8.2% (inactive)
CCN(CC)CCNC(=O)c1c(C)oc2cc(Br)c(OC)cc12,496,-8.7% (inactive),-70.3% (inactive),112%,2.28,0.845,-0.848,15.8% (inactive),-0.55 (inactive),-3.1e-05 (inactive),0.0063 (inactive),inactive,-1.94% (inactive)
N#CC1=C(SCC(=O)c2ccc(Br)cc2)NC2=C(C(=O)CCC2)C1c1ccco1 (stereo not drawn),383,-10.4% (inactive),-96.6% (inactive),179%,0.687,-1.61,1.14,-8.59% (inactive),-0.399 (inactive),-0.000128 (inactive),0.00589 (inactive),inactive,3.41% (inactive)
C=CCOc1nc2c(c(=O)n(C)c(=O)n2C)n1Cc1ccccc1Cl,617,0.6% (inactive),39.7% (inactive),155%,-1.51,-0.0292,0.274,16.8% (inactive),-0.515 (inactive),-0.000108 (inactive),0.0054 (inactive),inactive,1.08% (inactive)
OC1CN=C2Sc3ccccc3N2C1 (stereo not drawn),530,13.2% (inactive),-227% (inactive),188%,-0.279,0.975,0.81,-7.28% (inactive),-0.378 (inactive),-1.8e-05 (inactive),0.00473 (inactive),inactive,-4.68% (inactive)
CC(=O)C1=C(O)C(=O)N(c2cccc(C(=O)O)c2)C1c1ccc(F)cc1 (stereo not drawn),580,-13% (inactive),-65.7% (inactive),160%,-0.487,-0.742,1.35,-6.06% (inactive),-0.509 (inactive),-3.9e-05 (inactive),0.00665 (inactive),inactive,-5.48% (inactive)
Cc1cccc(C)c1NC(=O)CSCC(=O)c1ccc(O)c(O)c1,364,-4.2% (inactive),-100% (inactive),158%,0.118,0.467,0.0935,24.7% (inactive),-0.4 (inactive),-6.4e-05 (inactive),0.00773 (inactive),inactive,-8.43% (inactive)
CC(C)CC(C(=O)O)C(C)CC(=O)Nc1ccn(-c2ccccc2)n1 (stereo not drawn),345,-19.4% (inactive),-326% (inactive),150%,1.41,-1.41,-0.175,15.1% (inactive),-0.401 (inactive),-3.3e-05 (inactive),0.0075 (inactive),inactive,13.3% (inactive)
CC(=O)Nc1cnc2ccccc2n1,626,-12.5% (inactive),17.9% (inactive),160%,-0.876,0.21,0.164,-6.06% (inactive),-0.397 (inactive),-5.9e-05 (inactive),0.00508 (inactive),inactive; toxic,-0.95% (inactive)
COc1ccc(/C(O)=C2\C(=O)C(=O)N(c3cc(C)on3)C2c2cccc(OC)c2OC)cc1C (stereo not drawn),531,-1.2% (inactive),-148% (inactive),129%,-0.589,1.28,0.634,1.75% (inactive),-0.5 (inactive),-2.6e-05 (inactive),0.00468 (inactive),inactive,-15.3% (inactive)
O=C(O)C1CC=CCC1C(=O)N1CCN(c2nc(-c3ccccc3)c3ccccc3n2)CC1 (stereo not drawn),373,-16.9% (inactive),-48.5% (inactive),165%,-1.19,1.08,0.0489,-5.26% (inactive),-0.305 (inactive),-7.9e-05 (inactive),0.00497 (inactive),inactive,28.5% (inactive)
CCCCOc1ccc(CSC(CC(=O)O)C(=O)O)cc1 (stereo not drawn),336,-16.7% (inactive),-75.1% (inactive),114%,-0.61,-0.895,0.193,3.5% (inactive),-0.433 (inactive),-0.000104 (inactive),0.00541 (inactive),inactive,1.39% (inactive)
COc1cccc(OC)c1-c1nn2c(-c3ccco3)nnc2s1,630,-5.2% (inactive),-86.6% (inactive),172%,0.253,0.886,-0.677,10.1% (inactive),-0.431 (inactive),-0.000166 (inactive),0.00439 (inactive),inactive,5.78% (inactive)
CCOC(=O)c1[nH]c2ccc(OC)cc2c1NC(=O)CCN1CCN(Cc2ccccc2)CC1,541,-11.2% (inactive),-92.4% (inactive),165%,1.87,1.32,-0.24,1.12% (inactive),-0.173 (inactive),-2.9e-05 (inactive),0.00459 (inactive),inactive,16.3% (inactive)
CCOC(=O)c1c(CNCCN(CC)CC)n(C)c2cc(Br)c(OC)cc12,321,3.8% (inactive),-25% (inactive),77.4%,-0.115,0.118,-0.0858,1.75% (inactive),-0.439 (inactive),-8.8e-06 (inactive),0.00617 (inactive),inactive,28.1% (inactive)
Cc1c(C(=O)O)c(=S)sn1CCOc1ccccc1,646,-1.9% (inactive),16.3% (inactive),159%,0.114,1.14,0.102,14% (inactive),-0.256 (inactive),1.3e-05 (inactive),0.00412 (inactive),inactive,4.87% (inactive)
COc1ccc(-c2nn3c(-c4ccccn4)nnc3s2)cc1OC,638,-8.9% (inactive),36.9% (inactive),169%,0.845,-0.297,-0.421,-2.47% (inactive),-0.407 (inactive),-0.000141 (inactive),0.00665 (inactive),inactive,22% (inactive)
COCCCNC(=O)C(C#N)c1nc2ccccc2nc1N1CCCC1 (stereo not drawn),459,12.6% (inactive),-130% (inactive),156%,1.4,0.549,-0.292,7.83% (inactive),-0.000219 (active),0 (inactive),0.0065 (inactive),inactive,-2.67% (inactive)
CN(C)CCCN1C(=O)C(O)=C(C(=O)c2cc3ccccc3o2)C1c1ccccc1 (stereo not drawn),454,2.5% (inactive),-61.8% (inactive),132%,-0.256,0.437,-0.536,6.04% (inactive),-0.418 (inactive),-5.3e-05 (inactive),0.00564 (inactive),inactive,-3.04% (inactive)
CC1(C)Cc2c(C#N)c(NCCc3ccccc3)nc(-c3ccco3)c2CO1,585,-9.7% (inactive),-33.8% (inactive),184%,0.597,-1.77,0.237,22.3% (inactive),-0.122 (inactive),5.1e-06 (inactive),0.00499 (inactive),inactive,34.4% (inactive)
CCN1CC2=C(OC(N)=C(C#N)C2c2ccccc2)/C(=C\c2ccccc2)C1 (stereo not drawn),489,-6.9% (inactive),-190% (inactive),174%,0.232,-0.856,0.432,9.61% (inactive),-0.332 (inactive),-1.3e-05 (inactive),0.00402 (inactive),active; no signal in intestine only,14.6% (inactive)
